Assay results as given in ChEMBL document CHEMBL3588803, “Design, synthesis and pharmacology of 1,1-bistrifluoromethylcarbinol derivatives as liver X receptor β-selective agonists” (Bioorg Med Chem Lett, 2015).

What was measured:
[1] = tested on: Hamster; experiment: Increase in ABCG5 gene expression in Bio F1B hamster intestine at 100 mg/kg, po; assay type: functional, Cricetinae
How it was run: (§1)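 Bio F1B hamsters were fed a high-fat, high-cholesterol diet and dosed orally. Gene expression was measured in intestine (ABCA1, ABCG5, ABCG8) and in peripheral blood (ABCA1).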

[2] = tested on: Hamster; experiment: Increase in ABCA1 gene expression in Bio F1B hamster intestine at 100 mg/kg, po; assay type: functional, Cricetinae; how it was run: as §1
[3] = tested on: Hamster; experiment: Increase in ABCG5 gene expression in Bio F1B hamster intestine at 30 mg/kg, po; assay type: functional, Cricetinae; how it was run: as §1
[4] = tested on: Hamster; experiment: Increase in ABCA1 gene expression in Bio F1B hamster intestine at 30 mg/kg, po; assay type: functional, Cricetinae; how it was run: as §1
[5] = tested on: Hamster; experiment: Hypolipidemic effect in Bio F1B hamster fed with high fat and cholesterol diet assessed as HDL-cholesterol level at 100 mg/kg, po relative to control; assay type: functional, Cricetinae
[6] = Plasma concentration in CE-2 chow diet-fed golden Syrian hamster at 100 mg/kg, po after 4 hrs by HPLC-LC-MS/MS method; assay type: ADME, organism-based, Mesocricetus auratus
How it was run: (§2)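 Hamsters on chow diet received a single oral dose of 100 mg/kg. Heparin plasma was drawn from a forearm vein at 0.5, 1, 2, 3, 4, 6, 8, 10 and 24 h after dosing. Concentrations of parent drug and its carboxylic acid metabolite were measured in plasma.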

[7] = tested on: Hamster; experiment: Increase in ABCG8 gene expression in Bio F1B hamster intestine at 30 mg/kg, po; assay type: functional, Cricetinae; how it was run: as §1
[8] = tested on: Hamster; experiment: Increase in ABCA1 gene expression in Bio F1B hamster peripheral blood at 100 mg/kg, po; assay type: functional, Cricetinae; how it was run: as §1
[9] = Plasma concentration in CE-2 chow diet-fed golden Syrian hamster at 100 mg/kg, po after 2 hrs by HPLC-LC-MS/MS method; assay type: ADME, organism-based, Mesocricetus auratus; how it was run: as §2
[10] = tested on: Hamster; experiment: Effect in lipid profiles in Bio F1B hamster fed with high fat and cholesterol diet assessed as triglyceride level at 100 mg/kg, po relative to control; assay type: organism-based; conditions: cricetinae, in vivo
[11] = Plasma concentration in CE-2 chow diet-fed golden Syrian hamster at 100 mg/kg, po after 24 hrs by HPLC-LC-MS/MS method; assay type: ADME, organism-based, Mesocricetus auratus; how it was run: as §2
[12] = tested on: Hamster; experiment: Effect in lipid profiles in Bio F1B hamster fed with high fat and cholesterol diet assessed as triglyceride level at 30 mg/kg, po relative to control; assay type: organism-based; conditions: cricetinae, in vivo
[13] = Plasma concentration in CE-2 chow diet-fed golden Syrian hamster assessed as 4-(4-(1,1,1,3,3,3-Hexafluoro-2-hydroxypropan-2-yl)-2,6-di-n-propylphenoxy)-butanoic acid level at 100 mg/kg, po after 1 hr by HPLC-LC-MS/MS method; assay type: ADME, organism-based, Mesocricetus auratus; conditions: in vivo; how it was run: as §2
[14] = Plasma concentration in CE-2 chow diet-fed golden Syrian hamster assessed as 4-(4-(1,1,1,3,3,3-Hexafluoro-2-hydroxypropan-2-yl)-2,6-di-n-propylphenoxy)-butanoic acid level at 100 mg/kg, po after 10 hrs by HPLC-LC-MS/MS method; assay type: ADME, organism-based, Mesocricetus auratus; conditions: in vivo; how it was run: as §2
[15] = tested on: Hamster; experiment: Effect in lipid profiles in Bio F1B hamster fed with high fat and cholesterol diet assessed as triglyceride level at 10 mg/kg, po relative to control; assay type: organism-based; conditions: cricetinae, in vivo
[16] = tested on: Hamster; experiment: Increase in ABCA1 gene expression in Bio F1B hamster intestine at 10 to 100 mg/kg, po; assay type: functional, organism-based; conditions: Cricetinae
[17] = tested on: Hamster; experiment: Hypolipidemic effect in Bio F1B hamster fed with high fat and cholesterol diet assessed as lipid-accumulation area in aortic arch at 30 mg/kg, po relative to control; assay type: functional, Cricetinae
[18] = Plasma concentration in CE-2 chow diet-fed golden Syrian hamster at 100 mg/kg, po after 8 hrs by HPLC-LC-MS/MS method; assay type: ADME, organism-based, Mesocricetus auratus; how it was run: as §2
[19] = tested on: Syrian golden hamster; experiment: Drug metabolism in CE-2 chow diet-fed golden Syrian hamster assessed as 4-(4-(1,1,1,3,3,3-Hexafluoro-2-hydroxypropan-2-yl)-2,6-di-n-propylphenoxy)-butanoic acid formation at 100 mg/kg, po after 0.5 to 24 hrs by HPLC-LC-MS/MS method; assay type: ADME, organism-based, Mesocricetus auratus; conditions: in vivo; how it was run: as §2
[20] = Plasma concentration in CE-2 chow diet-fed golden Syrian hamster at 100 mg/kg, po after 3 hrs by HPLC-LC-MS/MS method; assay type: ADME, organism-based, Mesocricetus auratus; how it was run: as §2
[21] = Plasma concentration in CE-2 chow diet-fed golden Syrian hamster assessed as 4-(4-(1,1,1,3,3,3-Hexafluoro-2-hydroxypropan-2-yl)-2,6-di-n-propylphenoxy)-butanoic acid level at 100 mg/kg, po after 8 hrs by HPLC-LC-MS/MS method; assay type: ADME, organism-based, Mesocricetus auratus; conditions: in vivo; how it was run: as §2
[22] = Plasma concentration in CE-2 chow diet-fed golden Syrian hamster at 100 mg/kg, po after 1 hr by HPLC-LC-MS/MS method; assay type: ADME, organism-based, Mesocricetus auratus; how it was run: as §2
[23] = Plasma concentration in CE-2 chow diet-fed golden Syrian hamster assessed as 4-(4-(1,1,1,3,3,3-Hexafluoro-2-hydroxypropan-2-yl)-2,6-di-n-propylphenoxy)-butanoic acid level at 100 mg/kg, po after 24 hrs by HPLC-LC-MS/MS method; assay type: ADME, organism-based, Mesocricetus auratus; conditions: in vivo; how it was run: as §2
[24] = tested on: Hamster; experiment: Hypolipidemic effect in Bio F1B hamster fed with high fat and cholesterol diet assessed as LDL-cholesterol level at 30 mg/kg, po relative to control; assay type: functional, Cricetinae
[25] = tested on: Hamster; experiment: Hypolipidemic effect in Bio F1B hamster fed with high fat and cholesterol diet assessed as total cholesterol level at 30 mg/kg, po relative to control; assay type: functional, Cricetinae
[26] = tested on: Hamster; experiment: Hypolipidemic effect in Bio F1B hamster fed with high fat and cholesterol diet assessed as LDL-cholesterol level at 100 mg/kg, po relative to control; assay type: functional, Cricetinae
[27] = tested on: Hamster; experiment: Hypolipidemic effect in Bio F1B hamster fed with high fat and cholesterol diet assessed as total cholesterol level at 100 mg/kg, po relative to control; assay type: functional, Cricetinae
[28] = tested on: Hamster; experiment: Increase in ABCA1 gene expression in Bio F1B hamster intestine at 10 mg/kg, po; assay type: functional, Cricetinae
[29] = tested on: Hamster; experiment: Hypolipidemic effect in Bio F1B hamster fed with high fat and cholesterol diet assessed as lipid-accumulation area in aortic arch at 10 mg/kg, po relative to control; assay type: functional, Cricetinae
[30] = Plasma concentration in CE-2 chow diet-fed golden Syrian hamster assessed as 4-(4-(1,1,1,3,3,3-Hexafluoro-2-hydroxypropan-2-yl)-2,6-di-n-propylphenoxy)-butanoic acid level at 100 mg/kg, po after 2 hrs by HPLC-LC-MS/MS method; assay type: ADME, organism-based, Mesocricetus auratus; conditions: in vivo; how it was run: as §2
[31] = Cmax in CE-2 chow diet-fed golden Syrian hamster at 100 mg/kg, po after 6 hrs by HPLC-LC-MS/MS method; assay type: ADME, organism-based, Mesocricetus auratus; set-up: dose 100 mg/kg, route oral; conditions: in vivo; how it was run: as §2
[32] = tested on: Hamster; experiment: Increase in ABCG8 gene expression in Bio F1B hamster intestine at 100 mg/kg, po; assay type: functional, Cricetinae; how it was run: as §1
[33] = tested on: Hamster; experiment: Increase in ABCA1 gene expression in Bio F1B hamster peripheral blood at 30 mg/kg, po; assay type: functional, Cricetinae; how it was run: as §1
[34] = tested on: Hamster; experiment: Hypolipidemic effect in Bio F1B hamster fed with high fat and cholesterol diet assessed as HDL-cholesterol level at 10 mg/kg, po relative to control; assay type: functional, Cricetinae
[35] = tested on: Hamster; experiment: Hypolipidemic effect in Bio F1B hamster fed with high fat and cholesterol diet assessed as LDL-cholesterol level at 10 mg/kg, po relative to control; assay type: functional, Cricetinae

CCCc1cc(C(O)(C(F)(F)F)C(F)(F)F)cc(CCC)c1OCCCCN1C(=O)NC(C)(c2ccc(OC(C)C)cc2)C1=O (stereo not given)
fold change (FC) [1]: 1.3 | fold change (FC) [2]: 5.2 | fold change (FC) [3]: 1.5 | fold change (FC) [4]: 4 | Activity [5]: 75% | concentration at 4 h [6]: 290 nM | fold change (FC) [7]: 1.4 | fold change (FC) [8]: 1 | concentration at 2 h [9]: 320 nM | Activity [10]: 112% | concentration at 24 h [11]: 100 nM | Activity [12]: 145% | Cp [13]: 202 ng/mL | Cp [14]: 560 ng/mL | Activity [15]: 97% | Activity [16]: Dose-dependent effect | Activity [17]: 84% | concentration at 8 h [18]: 420 nM | Drug metabolism [19]: metabolite_detected | concentration at 3 h [20]: 290 nM | Cp [21]: 979 ng/mL | concentration at 1 h [22]: 490 nM | Cp [23]: 528 ng/mL | Activity [24]: 91% | Activity [25]: 96% | Activity [26]: 45% | Activity [27]: 53% | fold change (FC) [28]: 2.1 | Activity [29]: 86% | Cp [30]: 375 ng/mL | Cmax [31]: 600 nM | fold change (FC) [32]: 1.3 | fold change (FC) [33]: 0.8 | Activity [34]: 98% | Activity [35]: 94%
